In general, Tmax refers to the time at which the peak concentration occurs. For orientation: AUC(0-inf) means the area under the concentration-time curve extrapolated to infinity. In general, bioavailability refers to dose-corrected exposure relative to a reference, in per cent. High values mean much systemic uptake, low ones little systemic uptake.

This note sets out measurements from ChEMBL document CHEMBL1153499, “Synthesis, biological evaluation, and metabolic stability of acrylamide derivatives as novel CCR3 antagonists” (Bioorg Med Chem, 2009).

Series [1] in a line: Permeability by PAMPA. Type of series: ADME. As to conditions: read-out: permeability. The method, boiled down:
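PAMPA permeability measured at pH 6.5.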
(In PAMPA a lipid-coated filter parts donor from acceptor wells.)

The nature of series [2]: Apparent permeability across human Caco-2 cells. Type of series: ADME, cell-based. On the technique in general: Passage across Caco-2 layers is used to estimate intestinal permeability.
Series [3] in a line: Tmax in mouse at 3 mg/kg, po. Type of series: ADME, organism-based. Further details: dose 3 mg/kg, route oral. As to conditions: in vivo.
The nature of series [4]: Volume of distribution at steady state in mouse at 1 mg/kg, iv. Type of series: ADME, organism-based. Further details: dose 1 mg/kg, route intravenous. As to conditions: in vivo, read-out: Vdss.
A short description of series [5]: AUC (0 to infinity) in mouse at 1 mg/kg, iv. Type of series: ADME, organism-based. Further details: time infinity, dose 1 mg/kg, route intravenous. As to conditions: plasma.
Series [6] can be described thus: AUC (0 to infinity) in mouse at 3 mg/kg, po. Type of series: ADME, organism-based. Set-up: time infinity, dose 3 mg/kg, route oral. To be noted: plasma.
Series [7] can be described thus: Bioavailability in mouse at 3 mg/kg, po. As to conditions: in vivo.

Take `O=C(NC1CC2CCC(C1)N2Cc1ccc2cc(F)ccc2c1)c1ccccc1-c1ccccc1` (stereo not given): the Papp in series [1] was over 30 ×10⁻⁶ cm/s.

In the case of `O=C(C=C1CCN(C(=O)c2ccccc2O)CC1)N[C@@H]1CCN(Cc2ccc3cc(F)ccc3c2)C1`, the Papp in series [2] is 4 ×10⁻⁶ cm/s. Besides, the Tmax in series [3] worked out at 48 min. For the same molecule, the Vd in series [4] turned out to be 9.88 L/kg. Also, the AUC(0-inf) in series [5] amounted to 190 ng·h/mL; in series [6], 200 ng·h/mL. Further, in series [7], the bioavailability worked out at 35%.

Regarding `Cc1ccc(C(=O)N2CCC(=CC(=O)N[C@@H]3CCN(Cc4ccc5cc(F)ccc5c4)C3)CC2)c(O)c1`, in series [1], the Papp is 27.3 ×10⁻⁶ cm/s.

As for `O=C(NC1CC2CCC(C1)N2Cc1ccc2cc(F)ccc2c1)c1cc[n+]([O-])cc1C(=O)N1CCCCC1` (stereo not given), the Papp in series [1] came out at 4.7 ×10⁻⁶ cm/s.

In the case of `O=C(C=C1CCN(C(=O)c2ccccc2)CC1)N[C@@H]1CCN(Cc2ccc3cc(F)ccc3c2)C1`, in series [1], the Papp stood at 19.9 ×10⁻⁶ cm/s.
